In article PMC12752248 (BMC Biotechnology, 2025):
Like-named read-outs stand apart in the source and are kept apart here. Marks after values point to notes of the source that are not given here.

Columns and labels:
BJ6PAD [1] = target: T1, BJ6PAD (Bacillus subtilis, UniProt O07006); assay: Specific enzyme activity towards phenolic acid substrates, BJ6PAD; type: biochemical, Bacillus subtilis J6; conditions: 37 ℃, pH 6.0; pCA, FA, CafA 10 mmol/L, SA 6 mmol/L
T1 sequence (O07006 with tags, fused parts or gaps A39G/H105Y/L108V/E129D/F132Y/K134N/E136A/V138I/D139N/E142T/V143L/K146E): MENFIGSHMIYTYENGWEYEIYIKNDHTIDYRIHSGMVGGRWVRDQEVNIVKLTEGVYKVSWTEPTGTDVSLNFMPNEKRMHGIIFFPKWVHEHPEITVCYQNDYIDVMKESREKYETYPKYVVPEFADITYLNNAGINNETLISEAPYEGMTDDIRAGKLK
How it was run: (§1)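 Both purified His-tagged enzymes were reacted at 37 ℃ in 50 mmol/L citrate-Na₂HPO₄ pH 6.0 for 5 min with three hydroxycinnamic acids at 10 mmol/L or sinapic-type acid at 6 mmol/L. Reactions were stopped with methanol, with an enzyme-free buffer control. Remaining substrate was measured by C18 HPLC at 280 nm. One IU is 1 µmol substrate converted/min; protein was by BCA, giving IU/mg. Done in triplicate.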

BJ6PAD-N [2] = target: T2, BJ6PAD-N (Bacillus subtilis, UniProt O07006); assay: Specific enzyme activity towards phenolic acid substrates, BJ6PAD-N; type: biochemical, Bacillus subtilis J6; conditions: 37 ℃, pH 6.0; pCA, FA, CafA 10 mmol/L, SA 6 mmol/L
T2 sequence (O07006 with tags, fused parts or gaps A39G/H105Y/L108V/E129D/F132Y/K134N/E136A/V138I/D139N/E142T/V143L/K146E): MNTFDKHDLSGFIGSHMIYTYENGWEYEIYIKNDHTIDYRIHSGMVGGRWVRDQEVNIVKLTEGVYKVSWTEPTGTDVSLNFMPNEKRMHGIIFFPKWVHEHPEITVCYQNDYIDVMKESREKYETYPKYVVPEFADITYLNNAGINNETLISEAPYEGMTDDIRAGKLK
How it was run: as §1

BJ6PAD-N [3] = assay: as above; type: biochemical, Bacillus subtilis J6; conditions: BJ6PAD-N vs BJ6PAD
How it was run: as §1

BJ6PAD [4] = target: T1, BJ6PAD; assay: Enzymatic kinetic parameters; type: biochemical, Bacillus subtilis J6
BJ6PAD-N [5] = target: T2, BJ6PAD-N; assay: Enzymatic kinetic parameters; type: biochemical, Bacillus subtilis J6
BJ6PAD [6] = target: T1, BJ6PAD; assay: Isothermal titration calorimetry of enzyme-substrate interaction, BJ6PAD; type: binding, Bacillus subtilis J6
How it was run: (§2)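 Ni-purified His-tagged enzyme, eluted in […] buffer pH 7.9–8.1, was placed in the cell at 0.02 mmol/L. Each of four phenolic acid substrates (0.2 mmol/L in the same buffer) was in the syringe. All solutions were degassed 10 min. Twenty 2 µL injections were given 150 s apart at 37 °C with 350 rpm stirring. Thermodynamic parameters came from an independent-site model fit, in triplicate.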

BJ6PAD-N [7] = target: T2, BJ6PAD-N; assay: Isothermal titration calorimetry of enzyme-substrate interaction, BJ6PAD-N; type: binding, Bacillus subtilis J6
How it was run: as §2

BJ6PAD [8] = target: T1, BJ6PAD; assay: Effects of metal ions and chemical reagents on enzyme activity, BJ6PAD; type: biochemical, Bacillus subtilis J6; conditions: 60 min incubation, no additive = 100%
How it was run: (§3)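 His-tagged enzyme was expressed in E. coli BL21(DE3) and Ni-agarose purified. It was incubated 60 min with each metal ion (K⁺, Mg²⁺, Ca²⁺, Fe²⁺, Mn²⁺, Cu²⁺, Zn²⁺), EDTA, SDS or Triton X-100 at final concentrations of 1 or 5 mmol/L. Activity was then assayed in 50 mmol/L citrate-Na₂HPO₄ pH 6.0 at 37 ℃ for 5 min, stopped with methanol, with residual substrate by C18 HPLC at 280 nm. Done in triplicate.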

BJ6PAD-N [9] = target: T2, BJ6PAD-N; assay: Effects of metal ions and chemical reagents on enzyme activity, BJ6PAD-N; type: biochemical, Bacillus subtilis J6; conditions: 60 min incubation, no additive = 100%
How it was run: as §3

BJ6PAD-N [10] = assay: Enzymatic kinetic parameters; type: biochemical, Bacillus subtilis J6; conditions: BJ6PAD-N vs BJ6PAD
[11] = substrate: O=C(O)C=Cc1ccc(O)cc1; assay: Enzymatic kinetic parameters; type: biochemical, Bacillus subtilis J6; conditions: pH 6.0

Row | Specific enzyme activity (BJ6PAD [1]) | Specific enzyme activity (BJ6PAD-N [2]) | Increase of specific enzyme activity of BJ6PAD-N compared with BJ6PAD (BJ6PAD-N [3]) [%] | Km (BJ6PAD [4]) [mM] | Vmax (BJ6PAD [4]) | kcat (BJ6PAD [4]) | Km (BJ6PAD-N [5]) [mM] | Vmax (BJ6PAD-N [5]) | kcat (BJ6PAD-N [5]) | ΔG (BJ6PAD [6]; ITC, 37 °C) [kcal/mol] | ΔH (BJ6PAD [6]; ITC, 37 °C) [kcal/mol] | ΔG (BJ6PAD-N [7]; ITC, 37 °C) [kcal/mol] | ΔH (BJ6PAD-N [7]; ITC, 37 °C) [kcal/mol] | ΔS (BJ6PAD-N [7]; ITC, 37 °C) [kJ/mol·K] | Molecule | also measured
1 | 92.34 ± 0.57^b IU/mg | 100.88 ± 3.71^a IU/mg | 9.25 | 3.54 ± 1.05 | 137.1 ± 8.87^b IU/mg | 43.67 ± 3.61^b s^− 1 | 3.03 ± 0.12 | 139.3 ± 5.70^ab IU/mg | 46.39 ± 1.55^ab s^− 1 | -7.622 | -8.444 | -7.292 | -14.9 | -0.10 | O=C(O)/C=C/c1ccc(O)c(O)c1 [caffeic acid] | Kd (BJ6PAD [6]): 4.23 µM; Kd (BJ6PAD-N [7]): 7 µM
2 | 150.85 ± 2.15^b IU/mg | 178.56 ± 1.58^a IU/mg | 18.37 | 4.62 ± 0.01 | 229.73 ± 4.95^b IU/mg | 73.17 ± 1.29^b s^− 1 | 8.42 ± 0.19 | 337.97 ± 7.10^a IU/mg | 112.54 ± 1.93^a s^− 1 | -8.384 | -5.134 | -6.016 | -0.629 | 0.07 | COc1cc(/C=C/C(=O)O)ccc1O [ferulic acid] | Kd (BJ6PAD [6]; ITC, 37 °C): 1.25 µM; ΔS (BJ6PAD [6]; ITC, 37 °C): 0.04 kJ/mol·K; Kd (BJ6PAD-N [7]; ITC, 37 °C): 59.4 µM
3 | 209.82 ± 1.41^b IU/mg | 248.96 ± 1.59^a IU/mg | 18.65 | – | – | – | – | – | – | -6.917 | -14.71 | -6.812 | -1.45 | 0.07 | O=C(O)/C=C/c1ccc(O)cc1 [p-coumaric acid] | Kd (BJ6PAD [6]): 12.8 µM; Kd (BJ6PAD-N [7]): 16.3 µM
4 | 17.37 ± 0.64^b IU/mg | 23.42 ± 0.02^a IU/mg | 34.83 | 4.19 ± 1.13 | 35.02 ± 6.03^a IU/mg | 11.15 ± 1.57^a s^− 1 | 1.25 ± 0.11 | 29.48 ± 1.23^a IU/mg | 9.82 ± 0.33^a s^− 1 | -6.678 | -10.25 | -7.337 | -0.098 | 0.10 | COc1cc(/C=C/C(=O)O)cc(OC)c1O [sinapic acid] | Decrease in Km value of BJ6PAD-N compared with BJ6PAD (BJ6PAD-N [10]): 70.17%; Increase of catalytic efficiency (kcat/Km) of BJ6PAD-N over BJ6PAD (BJ6PAD-N [10]): 1.93 fold; Kd (BJ6PAD [6]; ITC, 37 °C): 19.3 µM; Kd (BJ6PAD-N [7]; ITC, 37 °C): 7.02 µM

More lines, now with the values behind:

Row | Molecule | Specific enzyme activity (BJ6PAD [1]) | Specific enzyme activity (BJ6PAD-N [2]) | Increase of specific enzyme activity of BJ6PAD-N compared with BJ6PAD (BJ6PAD-N [3]) [%] | Km (BJ6PAD [4]) [mM] | Vmax (BJ6PAD [4]) | kcat (BJ6PAD [4]) | Km (BJ6PAD-N [5]) [mM] | Vmax (BJ6PAD-N [5]) | kcat (BJ6PAD-N [5]) | ΔG (BJ6PAD [6]; ITC, 37 °C) [kcal/mol] | ΔH (BJ6PAD [6]; ITC, 37 °C) [kcal/mol] | ΔG (BJ6PAD-N [7]; ITC, 37 °C) [kcal/mol] | ΔH (BJ6PAD-N [7]; ITC, 37 °C) [kcal/mol] | ΔS (BJ6PAD-N [7]; ITC, 37 °C) [kJ/mol·K] | also measured
5 | CCCCCCCCCCCCOS(=O)(=O)[O-].[Na+] [SDS, sodium dodecyl sulfate] | – | – | – | – | – | – | – | – | – | – | – | – | – | – | Residual enzyme activity (BJ6PAD [8]; 1 mmol/L additive): 67.75 ± 1.3^a %; Residual enzyme activity (BJ6PAD-N [9]; 1 mmol/L additive): 80.5 ± 0.91^b %
6 | [K+] [K^+] | – | – | – | – | – | – | – | – | – | – | – | – | – | – | Residual enzyme activity (BJ6PAD [8]; 1 mmol/L additive): 104.96 ± 0.24^b %; Residual enzyme activity (BJ6PAD [8]; 5 mmol/L additive): 98.61 ± 1.46^b %; Residual enzyme activity (BJ6PAD-N [9]; 1 mmol/L additive): 96.63 ± 2.16^a %; Residual enzyme activity (BJ6PAD-N [9]; 5 mmol/L additive): 89.61 ± 1.14^a %
7 | BJ6PAD (Bacillus subtilis subsp. subtilis str. 168) (protein) MENFIGSHMIYTYENGWEYEIYIKNDHTIDYRIHSGMVGGRWVRDQEVNIVKLTEGVYKVSWTEPTGTDVSLNFMPNEKRMHGIIFFPKWVHEHPEITVCYQNDYIDVMKESREKYETYPKYVVPEFADITYLNNAGINNETLISEAPYEGMTDDIRAGKLK | – | – | – | – | – | – | – | – | – | – | – | – | – | – | Km [11]: 6.87 ± 0.36^b mmol/L; Vmax [11]: 335 ± 5.45 µmol/min/mg; kcat [11]: 107 ± 1.42 s⁻¹; kcat/Km [11]: 15600 ± 1070 M⁻¹ s⁻¹
8 | BJ6PAD-N (Bacillus subtilis subsp. subtilis str. 168) (protein) MNTFDKHDLSGFIGSHMIYTYENGWEYEIYIKNDHTIDYRIHSGMVGGRWVRDQEVNIVKLTEGVYKVSWTEPTGTDVSLNFMPNEKRMHGIIFFPKWVHEHPEITVCYQNDYIDVMKESREKYETYPKYVVPEFADITYLNNAGINNETLISEAPYEGMTDDIRAGKLK | – | – | – | – | – | – | – | – | – | – | – | – | – | – | Km [11]: 11.85 ± 0.56^a mmol/L; Vmax [11]: 536.4 ± 2.55 µmol/min/mg; kcat [11]: 179 ± 3.41 s⁻¹; kcat/Km [11]: 15070 ± 80 M⁻¹ s⁻¹
